Source: ChEMBL document CHEMBL1154352, “Toll-like receptor 7 selective synthetic oligoribonucleotide agonists: synthesis and structure-activity relationship studies” (J Med Chem, 2009)
Calls of active or inactive are those of the source. The rule behind the calls is not given here.

Columns and labels:
[1] = molecular target: Toll-like receptor 3 (Homo sapiens) (UniProt O15455); test: Activation of human TLR3 expressed in HEK293 assessed as induction of NF-kappaB activity reporter gene assay; format: cell-based
[2] = molecular target: T1, Toll-like receptor 8 (Homo sapiens) (UniProt Q9NR97); test: Activation of human TLR8 expressed in HEK293XL assessed as fold induction of NF-kappaB activity at 50 ug/ml after 18 hrs by reporter gene assay relative to control
T1 sequence (whole entry): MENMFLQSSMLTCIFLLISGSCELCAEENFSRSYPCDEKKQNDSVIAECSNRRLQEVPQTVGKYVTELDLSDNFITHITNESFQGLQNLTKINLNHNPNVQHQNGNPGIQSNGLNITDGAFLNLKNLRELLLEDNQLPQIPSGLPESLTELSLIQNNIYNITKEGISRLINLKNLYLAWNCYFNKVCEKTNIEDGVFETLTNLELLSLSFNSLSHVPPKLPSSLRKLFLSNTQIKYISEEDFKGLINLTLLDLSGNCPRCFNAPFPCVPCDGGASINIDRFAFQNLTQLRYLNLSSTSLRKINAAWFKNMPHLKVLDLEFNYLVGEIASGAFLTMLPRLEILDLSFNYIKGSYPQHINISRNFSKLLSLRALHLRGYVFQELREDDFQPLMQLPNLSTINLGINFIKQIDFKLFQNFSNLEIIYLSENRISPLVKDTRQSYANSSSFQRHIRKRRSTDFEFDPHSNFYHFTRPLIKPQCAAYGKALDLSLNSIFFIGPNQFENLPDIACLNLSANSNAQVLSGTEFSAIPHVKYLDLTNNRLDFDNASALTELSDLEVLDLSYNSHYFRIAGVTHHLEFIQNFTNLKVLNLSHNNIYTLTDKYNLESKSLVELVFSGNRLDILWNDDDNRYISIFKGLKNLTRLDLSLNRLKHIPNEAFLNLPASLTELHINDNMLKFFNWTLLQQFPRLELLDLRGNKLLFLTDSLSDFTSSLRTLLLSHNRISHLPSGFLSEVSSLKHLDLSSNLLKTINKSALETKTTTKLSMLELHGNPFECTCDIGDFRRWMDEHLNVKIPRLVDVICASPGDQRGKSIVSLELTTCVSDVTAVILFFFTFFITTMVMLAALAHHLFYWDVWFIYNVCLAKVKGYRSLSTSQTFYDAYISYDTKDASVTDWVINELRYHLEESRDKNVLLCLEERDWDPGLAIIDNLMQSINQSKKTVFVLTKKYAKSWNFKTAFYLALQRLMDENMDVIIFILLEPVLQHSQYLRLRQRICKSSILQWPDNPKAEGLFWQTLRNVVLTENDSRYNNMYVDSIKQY
Summary of the method: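 HEK293 cells stably expressing human TLR7 or TLR8, transiently transfected with SEAP reporter plasmid; medium replaced, SIMRA compounds added, 18 h incubation. Supernatant SEAP measured by QuantiBlue; expressed as fold increase in NF-κB activity over PBS control. Tabulated data at 50 μg/mL, representative of three independent experiments.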

[3] = Metabolic stability in human serum assessed as full length product remaining after 10 mins by HPLC; format: ADME, cell-free; conditions: read-out: Stability
Summary of the method: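 About 0.5 A260 units compound in 1% human serum in PBS, 37 °C; aliquot taken at 10 min, analysed by anion-exchange HPLC for percent intact full-length product.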

Chain of Toll-like receptor 3 (Homo sapiens) (O15455 whole entry): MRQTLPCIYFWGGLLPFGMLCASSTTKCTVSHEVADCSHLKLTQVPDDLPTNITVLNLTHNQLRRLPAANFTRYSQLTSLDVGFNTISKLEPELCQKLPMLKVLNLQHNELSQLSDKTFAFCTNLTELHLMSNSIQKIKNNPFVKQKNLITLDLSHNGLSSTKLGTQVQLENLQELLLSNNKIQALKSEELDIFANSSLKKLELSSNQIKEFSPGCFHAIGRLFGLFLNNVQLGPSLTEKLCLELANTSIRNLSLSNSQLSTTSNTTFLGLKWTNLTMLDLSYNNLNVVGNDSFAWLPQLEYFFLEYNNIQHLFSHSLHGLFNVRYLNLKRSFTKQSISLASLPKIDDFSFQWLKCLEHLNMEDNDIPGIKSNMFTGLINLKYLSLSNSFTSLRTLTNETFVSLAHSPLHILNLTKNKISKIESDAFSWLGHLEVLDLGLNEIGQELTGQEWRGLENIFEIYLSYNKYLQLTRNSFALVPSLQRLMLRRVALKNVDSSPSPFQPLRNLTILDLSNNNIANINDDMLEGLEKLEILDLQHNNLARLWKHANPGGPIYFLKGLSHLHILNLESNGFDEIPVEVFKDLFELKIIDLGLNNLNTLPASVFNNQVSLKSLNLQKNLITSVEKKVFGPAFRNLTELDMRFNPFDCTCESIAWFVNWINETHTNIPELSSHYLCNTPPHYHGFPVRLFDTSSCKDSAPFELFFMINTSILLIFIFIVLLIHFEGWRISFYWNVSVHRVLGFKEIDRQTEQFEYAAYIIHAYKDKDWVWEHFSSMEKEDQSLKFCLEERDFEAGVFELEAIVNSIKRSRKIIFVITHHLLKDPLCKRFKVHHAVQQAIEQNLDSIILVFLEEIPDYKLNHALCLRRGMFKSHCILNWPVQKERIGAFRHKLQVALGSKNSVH

| Structure (SMILES) | Activity [1] | fold change (FC) [2] | remaining at 10 min [3] [%] |
| --- | --- | --- | --- |
| Nc1ccn([C@@H]2O[C@H](COP(=O)(S)O[C@H]3[C@@H](O)[C@H](n4cnc5c(N)ncnc54)O[C@@H]3CO)[C@@H](OP(=O)(S)OC[C@H]3O[C@@H](n4ccc(=O)[nH]c4=O)[C@H](O)[C@@H]3OP(=O)(S)OC[C@H]3O[C@@H](n4ccc5c(=O)[nH]c(N)nc54)[C@H](O)[C@@H]3OP(=O)(S)OC[C@H]3O[C@@H](n4cnc5c(N)ncnc54)[C@H](O)[C@@H]3OP(=O)(S)OC[C@H]3O[C@@H](n4ccc5c(=O)[nH]c(N)nc54)[C@H](O)[C@@H]3OP(=O)(S)OC[C@H]3O[C@@H](n4cnc5c(N)ncnc54)[C@H](O)[C@@H]3OP(=O)(S)OC[C@H]3O[C@@H](n4ccc5c(=O)[nH]c(N)nc54)[C@H](O)[C@@H]3OP(=O)(S)OC[C@H]3O[C@@H](n4ccc(N)nc4=O)[C@H](O)[C@@H]3OP(=O)(S)OC[C@H]3O[C@@H](n4ccc(=O)[nH]c4=O)[C@H](O)[C@@H]3OP(=O)(S)OC[C@H]3O[C@@H](n4ccc(=O)[nH]c4=O)[C@H](O)[C@@H]3OP(=O)(S)OCC(O)COP(=O)(S)O[C@H]3[C@@H](O)[C@H](n4ccc(=O)[nH]c4=O)O[C@@H]3COP(=O)(S)O[C@H]3[C@@H](O)[C@H](n4ccc(=O)[nH]c4=O)O[C@@H]3COP(=O)(S)O[C@H]3[C@@H](O)[C@H](n4ccc(N)nc4=O)O[C@@H]3COP(=O)(S)O[C@H]3[C@@H](O)[C@H](n4ccc5c(=O)[nH]c(N)nc54)O[C@@H]3COP(=O)(S)O[C@H]3[C@@H](O)[C@H](n4cnc5c(N)ncnc54)O[C@@H]3COP(=O)(S)O[C@H]3[C@@H](O)[C@H](n4ccc5c(=O)[nH]c(N)nc54)O[C@@H]3COP(=O)(S)O[C@H]3[C@@H](O)[C@H](n4cnc5c(N)nc(N)nc54)O[C@@H]3COP(=O)(S)O[C@H]3[C@@H](O)[C@H](n4ccc5c(=O)[nH]c(N)nc54)O[C@@H]3COP(=O)(S)O[C@H]3[C@@H](O)[C@H](n4ccc(=O)[nH]c4=O)O[C@@H]3COP(=O)(S)O[C@H]3[C@@H](O)[C@H](n4ccc(N)nc4=O)O[C@@H]3COP(=O)(S)O[C@H]3[C@@H](O)[C@H](n4cnc5c(N)ncnc54)O[C@@H]3CO)[C@H]2O)c(=O)n1 (some centres undefined) | inactive | 2.4 | 79 |
| Nc1ccn([C@@H]2O[C@H](COP(=O)(S)O[C@H]3[C@@H](O)[C@H](n4cnc5c(N)ncnc54)O[C@@H]3CO)[C@@H](OP(=O)(S)OC[C@H]3O[C@@H](n4ccc5c(=O)[nH]c(N)nc54)[C@H](O)[C@@H]3OP(=O)(S)OC[C@H]3O[C@@H](n4ccc(N)nc4=O)[C@H](O)[C@@H]3OP(=O)(S)OC[C@H]3O[C@@H](n4ccc(=O)[nH]c4=O)[C@H](O)[C@@H]3OP(=O)(S)OC[C@H]3O[C@@H](n4ccc5c(=O)[nH]c(N)nc54)[C@H](O)[C@@H]3OP(=O)(S)OC[C@H]3O[C@@H](n4cnc5c(N)ncnc54)[C@H](O)[C@@H]3OP(=O)(S)OC[C@H]3O[C@@H](n4ccc5c(=O)[nH]c(N)nc54)[C@H](O)[C@@H]3OP(=O)(S)OC[C@H]3O[C@@H](n4ccc(N)nc4=O)[C@H](O)[C@@H]3OP(=O)(S)OC[C@H]3O[C@@H](n4ccc(=O)[nH]c4=O)[C@H](O)[C@@H]3OP(=O)(S)OC[C@H]3O[C@@H](n4ccc(=O)[nH]c4=O)[C@H](O)[C@@H]3OP(=O)(S)OCC(O)COP(=O)(S)O[C@H]3[C@@H](O)[C@H](n4ccc(=O)[nH]c4=O)O[C@@H]3COP(=O)(S)O[C@H]3[C@@H](O)[C@H](n4ccc(=O)[nH]c4=O)O[C@@H]3COP(=O)(S)O[C@H]3[C@@H](O)[C@H](n4ccc(N)nc4=O)O[C@@H]3COP(=O)(S)O[C@H]3[C@@H](O)[C@H](n4ccc5c(=O)[nH]c(N)nc54)O[C@@H]3COP(=O)(S)O[C@H]3[C@@H](O)[C@H](n4cnc5c(N)nc(N)nc54)O[C@@H]3COP(=O)(S)O[C@H]3[C@@H](O)[C@H](n4ccc5c(=O)[nH]c(N)nc54)O[C@@H]3COP(=O)(S)O[C@H]3[C@@H](O)[C@H](n4ccc(=O)[nH]c4=O)O[C@@H]3COP(=O)(S)O[C@H]3[C@@H](O)[C@H](n4ccc(N)nc4=O)O[C@@H]3COP(=O)(S)O[C@H]3[C@@H](O)[C@H](n4ccc5c(=O)[nH]c(N)nc54)O[C@@H]3COP(=O)(S)O[C@H]3[C@@H](O)[C@H](n4ccc(N)nc4=O)O[C@@H]3COP(=O)(S)O[C@H]3[C@@H](O)[C@H](n4cnc5c(N)ncnc54)O[C@@H]3CO)[C@H]2O)c(=O)n1 (some centres undefined) | inactive | 0.9 | 78 |
| Nc1ccn([C@@H]2O[C@H](COP(=O)(S)O[C@H]3[C@@H](O)[C@H](n4ccc(N)nc4=O)O[C@@H]3COP(=O)(S)O[C@H]3[C@@H](O)[C@H](n4cnc5c(N)ncnc54)O[C@@H]3COP(=O)(S)O[C@H]3[C@@H](O)[C@H](n4ccc5c(=O)[nH]c(N)nc54)O[C@@H]3COP(=O)(S)O[C@H]3[C@@H](O)[C@H](n4ccc(=O)[nH]c4=O)O[C@@H]3COP(=O)(S)O[C@H]3[C@@H](O)[C@H](n4ccc(=O)[nH]c4=O)O[C@@H]3COP(=O)(S)O[C@H]3[C@@H](O)[C@H](n4ccc(N)nc4=O)O[C@@H]3COP(=O)(S)O[C@H]3[C@@H](O)[C@H](n4cnc5c(N)ncnc54)O[C@@H]3CO)[C@@H](OP(=O)(S)OC[C@H]3O[C@@H](n4ccc(=O)[nH]c4=O)[C@H](O)[C@@H]3OP(=O)(S)OC[C@H]3O[C@@H](n4ccc5c(=O)[nH]c(N)nc54)[C@H](O)[C@@H]3OP(=O)(S)OC[C@H]3O[C@@H](n4ccc(=O)[nH]c4=O)[C@H](O)[C@@H]3OP(=O)(S)OCC(O)COP(=O)(S)O[C@H]3[C@@H](O)[C@H](n4ccc(=O)[nH]c4=O)O[C@@H]3COP(=O)(S)O[C@H]3[C@@H](O)[C@H](n4ccc5c(=O)[nH]c(N)nc54)O[C@@H]3COP(=O)(S)O[C@H]3[C@@H](O)[C@H](n4ccc(=O)[nH]c4=O)O[C@@H]3COP(=O)(S)O[C@H]3[C@@H](O)[C@H](n4ccc(N)nc4=O)O[C@@H]3COP(=O)(S)O[C@H]3[C@@H](O)[C@H](n4ccc(N)nc4=O)O[C@@H]3COP(=O)(S)O[C@H]3[C@@H](O)[C@H](n4cnc5c(N)ncnc54)O[C@@H]3COP(=O)(S)O[C@H]3[C@@H](O)[C@H](n4ccc5c(=O)[nH]c(N)nc54)O[C@@H]3COP(=O)(S)O[C@H]3[C@@H](O)[C@H](n4ccc(=O)[nH]c4=O)O[C@@H]3COP(=O)(S)O[C@H]3[C@@H](O)[C@H](n4ccc(=O)[nH]c4=O)O[C@@H]3COP(=O)(S)O[C@H]3[C@@H](O)[C@H](n4ccc(N)nc4=O)O[C@@H]3COP(=O)(S)O[C@H]3[C@@H](O)[C@H](n4cnc5c(N)ncnc54)O[C@@H]3CO)[C@H]2O)c(=O)n1 (some centres undefined) | inactive | 0.7 | 63 |
